Measured values from PubChem BioAssay.
Active and inactive are the calls of the source.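 How the source made its calls, unless noted: active means fluorescence slope after compound addition differing from the mean of all screened samples at 99.7% confidence, in either direction; inactive means the rest.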

Key:
[1] = inhibitors of TNFa-induced NFkB p65 translocation, primary screen, imaging, HUVEC, MLSMR starter and 10KST1 sets (AID 438;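 active means inhibition above 20% together with a positive visual image hit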;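 further: compound added about 3h40 before a 20 min TNFalpha stimulation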;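 on inhibition: signal is the nuclear over cytoplasmic p65 intensity ratio per well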); settings: HUVEC TNFa-induced p65 nuclear translocation; cell count: measured here: nuclei count (cytotoxicity indicator), at 2.08 µM; inhibition: at 2 µM, stronger effect = higher value, 0% TNFa-plus-vehicle, 100% no-TNFa wells
[2] = reduction of polyQ htt aggregates in cells – imaging, exon1htt(103Q)mCFP cells, high-content imaging, primary screen (AID 483;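 active means visual image review flags a hit and inhibition of aggregation exceeds 20%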;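 further: compound exposure lasted 3 days before fixation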;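 on nuclei count: percent of the per-plate median nuclei count of sample wells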); settings: exon1htt(103Q)mCFP cell line, aggregate imaging, at 2 µM; inhibition of aggregation: stronger effect = higher value; nuclei count: measured here: cell count, toxicity
[3] = endothelial E-selectin expression blockers – imaging, HUVEC, immunofluorescence, MLSMR starter and 10KST1 sets, primary screen (AID 487;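 active means visually confirmed hit in the image check and inhibition above 20%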;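 on inhibition: signal is fraction of cell area covered by stained E-selectin grains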;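 on nuclei count: 100% = median nuclei count of all wells on the same plate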); settings: HUVEC TNFalpha-induced E-selectin immunofluorescence imaging, at 2 µM; inhibition: stronger effect = higher value; nuclei count: measured here: cell number, toxicity
[4] = target: Voltage-gated potassium channel subunit beta-2 (Rattus norvegicus) (UniProt P62483); assay: inhibitors of rat Kvbeta2 reductase activity – biochemical, NADPH fluorescence, primary screen (AID 622;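 active means fluorescence slope higher than the sample average by over 3 SD, cut at about -0.22 in these data, passing the limit was not always enough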;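 further: slope of raw intensity against log time taken from 70 to 1610 s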); settings: recombinant KvBeta, 4-cyanobenzaldehyde reduction, at 10 µM, stronger effect = higher value
[5] = target: Voltage-gated potassium channel subunit beta-2 (Rattus norvegicus) (UniProt P62483); assay: enhancers of rat Kvbeta2 NADPH turnover – biochemical, NADPH fluorescence, primary screen (AID 623;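 active means NADPH fluorescence slope more negative than the mean of all samples by about 3 SD, 99.7% confidence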;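 further: fluorescence intensity change per second fitted from 20 to 320 s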); settings: Recombinant KvBeta, NADPH fluorescence decrease slope, 10 min; at 10 µM; stronger effect = lower value
[6] = target: Alpha-2C adrenergic receptor (Homo sapiens) (UniProt P18825); assay: compounds altering alpha2C-coupled GIRK flux – cell-based, HEK293 alpha2C/GIRK1/2, thallium flux, primary screen (AID 624); settings: thallium flux BTC fluorescence, at 10 µM, actives lie on both sides;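 further: slope of fluorescence ratio to pre-addition baseline per second over 15 to 24 s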
[7] = inhibitors of larval lipid processing in zebrafish, primary screen, whole organism, PED6 fluorescence, gall bladder and intestine (AID 686;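 active means a full or partial loss of lipid-probe fluorescence in the fish gall bladder, intestine or both, judged by eye; inactive means no fluorescence loss, or compound toxic to the fish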;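 further: larvae 5 to 7 days old with five fish per well; signal comes from phospholipase A2 cleavage of quenched PED6 carried via bile; overnight exposure to compound and PED6 before scoring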); settings: Zebrafish larvae PED6 lipid processing, fluorescence scoring; screened at 20 µM (by protocol)
Summary of the method: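 Test system – live zebrafish larvae aged 5-7 days, whole organism · Buffer or medium – E3 fish medium · Reagent – quenched phospholipase substrate PED6, 100 nM final, ingested by larvae · Doses – 20 µM single dose · Incubation – overnight compound and PED6 incubation · Technique – visual fluorescence microscopy scoring of gall bladder, gut · Read-out basis – visual per-well fluorescence inhibition score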

[8] = blockers of RIG-like receptor reporter activation – cell-based, Sendai virus stimulus, luciferase, 10K MLSCN set, TLR/RLR signaling modifier project, primary screen (AID 602276;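 active means inhibition at or above 50% at 10 µM; inactive means inhibition below 50%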;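 further: firefly luciferase from ISG56 promoter only with Renilla not read in this screen; 0% = Sendai virus plus DMSO and 100% = medium plus DMSO without virus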); settings: HEK293 RL24 IRF3 luciferase reporter, at 10 µM, stronger effect = higher value
[9] = TLR3 IRF3 reporter activation blockers – cell-based, poly I:C stimulus, luciferase, 10K MLSCN set, primary screen (AID 602277;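 active means inhibition of the reporter signal at or above 50%; inactive means inhibition below 50%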); settings: HEK293-TLR3 RL24 IRF3 luciferase reporter, at 10 µM, stronger effect = higher value

Voltage-gated potassium channel subunit beta-2 (Rattus norvegicus), sequence (P62483 whole entry, looked up): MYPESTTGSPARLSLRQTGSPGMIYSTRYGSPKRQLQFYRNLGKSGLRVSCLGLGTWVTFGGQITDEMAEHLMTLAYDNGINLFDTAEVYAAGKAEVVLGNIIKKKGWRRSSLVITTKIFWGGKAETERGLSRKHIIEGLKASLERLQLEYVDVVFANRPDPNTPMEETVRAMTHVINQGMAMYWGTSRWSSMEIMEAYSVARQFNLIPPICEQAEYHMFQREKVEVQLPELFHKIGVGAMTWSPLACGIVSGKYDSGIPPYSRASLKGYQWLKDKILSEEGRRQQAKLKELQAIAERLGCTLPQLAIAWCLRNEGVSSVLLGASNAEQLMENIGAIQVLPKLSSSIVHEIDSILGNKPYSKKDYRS
Alpha-2C adrenergic receptor (Homo sapiens), sequence (P18825 whole entry, looked up): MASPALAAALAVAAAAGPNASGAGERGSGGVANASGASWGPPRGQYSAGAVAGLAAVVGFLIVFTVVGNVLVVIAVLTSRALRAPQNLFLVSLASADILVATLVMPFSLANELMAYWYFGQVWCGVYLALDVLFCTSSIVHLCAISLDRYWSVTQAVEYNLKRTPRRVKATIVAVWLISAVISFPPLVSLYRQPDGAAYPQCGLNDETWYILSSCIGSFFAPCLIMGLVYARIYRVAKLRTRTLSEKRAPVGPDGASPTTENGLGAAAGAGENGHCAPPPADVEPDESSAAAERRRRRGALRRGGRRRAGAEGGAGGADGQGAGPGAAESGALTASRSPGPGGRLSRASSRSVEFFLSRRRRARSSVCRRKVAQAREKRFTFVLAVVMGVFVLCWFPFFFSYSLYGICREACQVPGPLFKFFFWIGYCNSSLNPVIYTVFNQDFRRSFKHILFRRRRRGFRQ

COc1ccc(NC(=O)Cn2nnc(-c3ccccc3F)n2)cc1Cl
cell count [1]: 602 | inhibition [1]: -9.3% (inactive) | inhibition of aggregation [2]: -0.1% (inactive) | nuclei count [2]: 92.6% | inhibition [3]: -59.1% (inactive) | nuclei count [3]: 107% | fluorescence slope [4]: -0.382 (inactive) | NADPH fluorescence slope [5]: 1.8e-05 (inactive) | slope [6]: 0.00543 (inactive) | outcome [7]: inactive | inhibition [8]: 7.23% (inactive) | inhibition [9]: 38.7% (inactive)

Cc1cc(Br)c(S(=O)(=O)n2nnc3ccccc32)cc1C
cell count [1]: 608 | inhibition [1]: -4.5% (inactive) | inhibition of aggregation [2]: 3.7% (inactive) | nuclei count [2]: 81.9% | inhibition [3]: 29% (inactive) | nuclei count [3]: 107% | fluorescence slope [4]: -0.326 (inactive) | NADPH fluorescence slope [5]: 2.1e-05 (inactive) | slope [6]: 0.00509 (inactive) | outcome [7]: inactive | inhibition [8]: 13.1% (inactive) | inhibition [9]: 12.1% (inactive)

O=C(CCn1[nH]c(=O)c2ccccc2c1=O)NCCO
cell count [1]: 588 | inhibition [1]: -6.5% (inactive) | inhibition of aggregation [2]: 0.4% (inactive) | nuclei count [2]: 97.8% | inhibition [3]: -35.4% (inactive) | nuclei count [3]: 71.1% | fluorescence slope [4]: -0.361 (inactive) | NADPH fluorescence slope [5]: -5.6e-05 (inactive) | slope [6]: 0.00681 (inactive) | outcome [7]: inactive | inhibition [8]: 1.06% (inactive) | inhibition [9]: -8.68% (inactive)

COc1ccc(S(=O)(=O)Nc2ccccc2SC)cc1C
cell count [1]: 664 | inhibition [1]: -7.1% (inactive) | inhibition of aggregation [2]: 12.2% (inactive) | nuclei count [2]: 102% | inhibition [3]: -125% (inactive) | nuclei count [3]: 105% | fluorescence slope [4]: -0.346 (inactive) | NADPH fluorescence slope [5]: 1.3e-05 (inactive) | slope [6]: 0.00618 (inactive) | outcome [7]: inactive | inhibition [8]: 12.4% (inactive) | inhibition [9]: 22.4% (inactive)

Cc1occc1C(=O)Nc1ccc(S(=O)(=O)N2CCN(C)CC2)cc1
cell count [1]: 318 | inhibition [1]: 1% (inactive) | inhibition of aggregation [2]: -23.8% (inactive) | nuclei count [2]: 95.5% | inhibition [3]: -42.1% (inactive) | nuclei count [3]: 107% | fluorescence slope [4]: -0.44 (inactive) | NADPH fluorescence slope [5]: -1.3e-05 (inactive) | slope [6]: 0.00548 (inactive) | outcome [7]: inactive | inhibition [8]: 15.9% (inactive) | inhibition [9]: 16.1% (inactive)

CC1=Nn2c(nnc2-c2ccccc2)SC1
cell count [1]: 303 | inhibition [1]: -2.7% (inactive) | inhibition of aggregation [2]: -6.5% (inactive) | nuclei count [2]: 121% | inhibition [3]: -19.2% (inactive) | nuclei count [3]: 108% | fluorescence slope [4]: -0.374 (inactive) | NADPH fluorescence slope [5]: -1.6e-05 (inactive) | slope [6]: 0.00576 (inactive) | outcome [7]: inactive | inhibition [8]: 11.5% (inactive) | inhibition [9]: -4.42% (inactive)

CN(C)C(CNC(=O)Nc1cccc(Cl)c1)c1cccnc1 (stereo unspecified)
cell count [1]: 298 | inhibition [1]: -5.5% (inactive) | inhibition of aggregation [2]: 1.1% (inactive) | nuclei count [2]: 67.5% | inhibition [3]: -40.7% (inactive) | nuclei count [3]: 115% | fluorescence slope [4]: -0.427 (inactive) | NADPH fluorescence slope [5]: -5.1e-06 (inactive) | slope [6]: 0.00889 (active) | outcome [7]: inactive | inhibition [8]: 18.9% (inactive) | inhibition [9]: 26.3% (inactive)

O=S1(=O)CCN2C(=N1)SC1=C2CCN(Cc2ccccc2)C1
cell count [1]: 514 | inhibition [1]: -3% (inactive) | inhibition of aggregation [2]: -3.2% (inactive) | nuclei count [2]: 91.4% | inhibition [3]: -42.3% (inactive) | nuclei count [3]: 144% | fluorescence slope [4]: -0.434 (inactive) | NADPH fluorescence slope [5]: -1e-05 (inactive) | slope [6]: 0.00453 (inactive) | outcome [7]: inactive | inhibition [8]: 17% (inactive) | inhibition [9]: 13.7% (inactive)

N#CCc1ccc(NC(=O)Nc2cccc(Cl)c2)cc1
cell count [1]: 321 | inhibition [1]: -8.6% (inactive) | inhibition of aggregation [2]: -19.9% (inactive) | nuclei count [2]: 85.4% | inhibition [3]: -112% (inactive) | nuclei count [3]: 137% | fluorescence slope [4]: -0.46 (inactive) | NADPH fluorescence slope [5]: -5.6e-05 (inactive) | slope [6]: 0.00505 (inactive) | outcome [7]: inactive | inhibition [8]: -26.8% (inactive) | inhibition [9]: -62.7% (inactive)

CC(OC(=O)CNC(=O)C12CC3CC(CC(C3)C1)C2)C(=O)Nc1ccc(N2CCOCC2)cc1 (stereo unspecified)
cell count [1]: 663 | inhibition [1]: 4.1% (inactive) | inhibition of aggregation [2]: 3.3% (inactive) | nuclei count [2]: 110% | inhibition [3]: -47.1% (inactive) | nuclei count [3]: 111% | fluorescence slope [4]: -0.448 (inactive) | NADPH fluorescence slope [5]: -5.7e-05 (inactive) | slope [6]: 0.00563 (inactive) | outcome [7]: inactive | inhibition [8]: -2.61% (inactive) | inhibition [9]: -14.5% (inactive)

Cc1ccc(C)n1-c1ccc(-n2cnnn2)cc1
cell count [1]: 572 | inhibition [1]: -1.6% (inactive) | inhibition of aggregation [2]: -8.3% (inactive) | nuclei count [2]: 86.5% | inhibition [3]: -24.4% (inactive) | nuclei count [3]: 50.8% | fluorescence slope [4]: -0.366 (inactive) | NADPH fluorescence slope [5]: -5.9e-05 (inactive) | slope [6]: 0.00396 (inactive) | outcome [7]: inactive | inhibition [8]: 8.71% (inactive) | inhibition [9]: 9.74% (inactive)

Cc1nc(C)n(C(C)CC(=O)O)n1 (stereo unspecified)
cell count [1]: 635 | inhibition [1]: 0.7% (inactive) | inhibition of aggregation [2]: 53.1% (active) | nuclei count [2]: 90.8% | inhibition [3]: -147% (inactive) | nuclei count [3]: 115% | fluorescence slope [4]: -0.386 (inactive) | NADPH fluorescence slope [5]: -4.4e-05 (inactive) | slope [6]: 0.00496 (inactive) | outcome [7]: inactive | inhibition [8]: 5.03% (inactive) | inhibition [9]: 7.13% (inactive)

CCOC(=O)c1ccccc1NC1CC(=O)N(c2ccccc2C)C1=O (stereo unspecified)
cell count [1]: 242 | inhibition [1]: 6.7% (inactive) | inhibition of aggregation [2]: 12.6% (inactive) | nuclei count [2]: 97.9% | inhibition [3]: 8.6% (inactive) | nuclei count [3]: 94.8% | fluorescence slope [4]: -0.262 (inactive) | NADPH fluorescence slope [5]: 9.8e-06 (inactive) | slope [6]: 0.00569 (inactive) | outcome [7]: inactive | inhibition [8]: -4.41% (inactive) | inhibition [9]: -8.61% (inactive)
